The target of one assay is Phosphodiesterase 3 (Homo sapiens, UniProt Q14432+Q13370). Put plainly: Inhibition of dual cGMP-inhibited phosphodiesterase 3 (PDE3) was determined in homogenates from human platelets. An outline of the steps:
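Enzyme source: homogenates of human platelets. Values as pIC50 (−log IC50), mean of two independent determinations each run in triplicate.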

The test system of assay [1] is Mus musculus. Description: Inhibition of arachidonic acid (AA)-induced mouse ear edema after pretreatment with compound (1 h before AA) at a drug concentration of 30 umol/kg po. It counts as functional. An outline of the steps: (§1)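 Mice dosed orally at 30 µmol/kg, 1 h before arachidonic acid applied to ear; edema read 1 h after AA (2 h post-dose). Percent inhibition of edema formation calculated versus provoked untreated controls; maximal attainable inhibition in model 80%.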

Another assay deals with Phosphodiesterase 4 (Homo sapiens, UniProt P27815+Q08499+Q07343+Q08493). Description: inhibition of cAMP-specific phosphodiesterase 4 (PDE4) was determined in cytosol from human neutrophils. It counts as protein assay. An outline of the steps:
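Enzyme source: cytosol of human neutrophils. Values as pIC50 (−log IC50), mean of two independent determinations each run in triplicate.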

Assay [2] deals with Mus musculus. Put plainly: In vivo inhibition of arachidonic acid induced mouse ear edema 1 hr after pretreatment with 30 umol/kg peroral dose. It counts as functional. Particulars: po. An outline of the steps:
as §1

Each structure is given as a SMILES string.

Take `CC1CC(=O)NN=C1c1ccc2c(c1)C(C)(C)C(=O)N2` (stereo not drawn): at Phosphodiesterase 3, the “Log IC50” value is reported as -7.9.

As for `COc1ccc([C@]2(C#N)CC[C@@H](C(=O)O)CC2)cc1OC1CCCC1` [CILOMILAST], the inhibition in vivo – broadly, the drop in the measured response relative to a control, in per cent – at 30 µmol/kg in the assay on Mus musculus [1] was found to be 33%. Also, the “Log IC50” value at Phosphodiesterase 3 is less than -5.

Take `COc1ccc(C2=NN(CC(=O)Nc3ccc(C4=NNC(=O)CC4C)cc3)C(=O)C3CC=CCC23)cc1OC` (stereo not drawn): the inhibition in vivo at 30 µmol/kg with Mus musculus [1] is 13%. The entries for the “Log IC50” value at Phosphodiesterase 3 and on Phosphodiesterase 4 were -6.7 and -8.4, respectively.

Take `COc1ccc(C2=NN(c3ccccc3)C(=O)C3CC=CCC23)cc1OC1CCCC1` (stereo not drawn): the “Log IC50” value is recorded as less than -5 on Phosphodiesterase 3 and -7.8 at Phosphodiesterase 4.

On to `COc1ccc(C2=NN(CCCCC(=O)Nc3ccc(-c4ccc(O)nn4)cc3)C(=O)C3CC=CCC23)cc1OC` (stereo not drawn), for which the inhibition in vivo at 30 µmol/kg with Mus musculus [1] was determined as 27%. Besides, the results for the “Log IC50” value at Phosphodiesterase 3 and on Phosphodiesterase 4 were -6.1 and -8.2, respectively.

Turning to `CCOc1ccc(C2=NN(c3ccccc3)C(=O)C3CC=CCC23)cc1OCC` (stereo not drawn), the “Log IC50” value on Phosphodiesterase 3 is less than -5; at Phosphodiesterase 4, -7.7.

Take `CCOc1ccc(C2=NN(CCCCOc3ccc(C4=NNC(=O)CC4C)cc3)C(=O)C3CC=CCC23)cc1OCC` (stereo not drawn): the inhibition in vivo at 30 µmol/kg in the assay on Mus musculus [1] worked out at 46%. In addition, the results for the “Log IC50” value on Phosphodiesterase 3 and at Phosphodiesterase 4 were -6.7 and -8.6, respectively.

Take `COc1ccc(C2=NN(c3ccc(C4=NNC(=O)CC4C)cc3)C(=O)C3CC=CCC23)cc1OC` (stereo not drawn): in the assay on Mus musculus [1], the inhibition in vivo at 30 µmol/kg was found to be 34%. Also, the “Log IC50” value was -6.7 at Phosphodiesterase 3 and -8.4 on Phosphodiesterase 4.

With `COc1ccc(C2=NN(CC(=O)Nc3ccc(-c4ccc(O)nn4)cc3)C(=O)C3CC=CCC23)cc1OC` (stereo not drawn), in the assay with Mus musculus [1], the inhibition in vivo at 30 µmol/kg turned out to be 31%. Besides, the results for the “Log IC50” value at Phosphodiesterase 3 and on Phosphodiesterase 4 were -5.9 and -8.1, respectively.

For `CC1CC(=O)NN=C1c1ccc(-n2cnc3c2CCCC3)cc1` (stereo not drawn) [TETRAHYDROBENXIMIDAZOLE], the “Log IC50” value on Phosphodiesterase 3 is -6.3.

For `COc1ccc(C2=NN(c3ccc(C4=NNC(=O)CC4C)cc3)C(=O)C3CC=CCC23)cc1OC1CCCC1` (stereo not drawn), the inhibition in vivo at 30 µmol/kg with Mus musculus [1] was 18%. Besides, the “Log IC50” value on Phosphodiesterase 3 is given as -6.3; on Phosphodiesterase 4 it was -7.8.

Consider `COc1ccc(C2=NN(CC(=O)Nc3cccc(C4=NNC(=O)CC4C)c3)C(=O)C3CC=CCC23)cc1OC` (stereo not drawn), for which the “Log IC50” value at Phosphodiesterase 3 is -5.8; at Phosphodiesterase 4 it was -8.4.

Turning to `COc1ccc(C2=NN(CCCCOc3ccc(C4=NNC(=O)CC4C)cc3)C(=O)C3CC=CCC23)cc1Cl` (stereo not drawn), the inhibition in vivo at 30 µmol/kg in the assay with Mus musculus [1] came out at 47%. The “Log IC50” value was -7.5 on Phosphodiesterase 3 and -7.8 on Phosphodiesterase 4.

Consider `COc1ccc(C2=NN(c3ccccc3)C(=O)C3CC=CCC23)cc1Cl` (stereo not drawn), for which the “Log IC50” value on Phosphodiesterase 3 is less than -5; at Phosphodiesterase 4, -7.1.

Take `COc1ccc(C2=NN(CCCCOc3ccc(C4=NNC(=O)CC4C)cc3)C(=O)C3CC=CCC23)cc1OC` (stereo not drawn): in the assay with Mus musculus [1], the inhibition in vivo at 30 µmol/kg is 32%. In addition, the “Log IC50” value on Phosphodiesterase 3 is recorded as -7.1; at Phosphodiesterase 4, -8.7.

Take `COc1ccc(C2=NN(c3ccc(C4=NNC(=O)CC4C)cc3)C(=O)C3CC=CCC23)cc1Cl` (stereo not drawn): the inhibition in vivo at 30 µmol/kg in the assay with Mus musculus [1] worked out at 35%. Moreover, the “Log IC50” value at Phosphodiesterase 3 is recorded as -7.1; at Phosphodiesterase 4 it was -7.

As to `COc1cc(-c2ccc(=O)[nH]n2)ccc1OC(F)F` [ZARDAVERINE], in the assay with Mus musculus [1], the inhibition in vivo at 30 µmol/kg came to 22%.

`CC1(C)C(=O)Nc2ccc(-c3ccc(O)nn3)cc21`: the “Log IC50” value on Phosphodiesterase 3 is given as -6.9.

For the compound `COc1ccc(C2=NN(c3ccc(-c4ccc(O)nn4)cc3)C(=O)C3CC=CCC23)cc1OC` (stereo not drawn), the inhibition in vivo at 30 µmol/kg in the assay on Mus musculus [1] was 8%. The “Log IC50” value is -5.4 at Phosphodiesterase 3 and -8.1 on Phosphodiesterase 4.

For `CCOc1ccc(C2=NN(c3ccc(C4=NNC(=O)CC4C)cc3)C(=O)C3CC=CCC23)cc1OCC` (stereo not drawn), the inhibition in vivo at 30 µmol/kg in the assay on Mus musculus [1] was 42%. Further, the results for the “Log IC50” value on Phosphodiesterase 3 and on Phosphodiesterase 4 were -6.6 and -8.1, respectively.

As for `COc1ccc(C2=NN(c3ccccc3)C(=O)C3CC=CCC23)cc1OC` (stereo not drawn), the inhibition in vivo at 30 µmol/kg with Mus musculus [2] came to 13%. Also, the “Log IC50” value on Phosphodiesterase 3 is listed as less than -5; on Phosphodiesterase 4, -7.9.

Consider `COc1ccc(C2=NN(CCCCC(=O)Nc3ccc(C4=NNC(=O)CC4C)cc3)C(=O)C3CC=CCC23)cc1OC` (stereo not drawn), for which the inhibition in vivo at 30 µmol/kg with Mus musculus [1] amounted to 26%. The “Log IC50” value was -7 on Phosphodiesterase 3 and -8.2 at Phosphodiesterase 4.

Source of the values: ChEMBL document CHEMBL1145041, “Synthesis and structure-activity relationships of cis-tetrahydrophthalazinone/pyridazinone hybrids: a novel series of potent dual PDE3/PDE4 inhibitory agents” (J Med Chem, 2003).
